ChEMBL document CHEMBL3526004, “Interaction of silymarin flavonolignans with organic anion-transporting polypeptides” (Drug Metab Dispos, 2013)

Tests used:
[1] = biological target: T1, Solute carrier organic anion transporter family member 1B3 (Homo sapiens, UniProt Q9NPD5); experiment: Inhibition of OATP1B3 (unknown origin) expressed in HEK293 cells assessed as reduction of [3H]estradiol-17beta-glucuronide uptake at 10 uM after 3 mins by beta-counting; format: ADME, cell-based; details: hek293, 0.05 h
T1 sequence (Q9NPD5 whole entry): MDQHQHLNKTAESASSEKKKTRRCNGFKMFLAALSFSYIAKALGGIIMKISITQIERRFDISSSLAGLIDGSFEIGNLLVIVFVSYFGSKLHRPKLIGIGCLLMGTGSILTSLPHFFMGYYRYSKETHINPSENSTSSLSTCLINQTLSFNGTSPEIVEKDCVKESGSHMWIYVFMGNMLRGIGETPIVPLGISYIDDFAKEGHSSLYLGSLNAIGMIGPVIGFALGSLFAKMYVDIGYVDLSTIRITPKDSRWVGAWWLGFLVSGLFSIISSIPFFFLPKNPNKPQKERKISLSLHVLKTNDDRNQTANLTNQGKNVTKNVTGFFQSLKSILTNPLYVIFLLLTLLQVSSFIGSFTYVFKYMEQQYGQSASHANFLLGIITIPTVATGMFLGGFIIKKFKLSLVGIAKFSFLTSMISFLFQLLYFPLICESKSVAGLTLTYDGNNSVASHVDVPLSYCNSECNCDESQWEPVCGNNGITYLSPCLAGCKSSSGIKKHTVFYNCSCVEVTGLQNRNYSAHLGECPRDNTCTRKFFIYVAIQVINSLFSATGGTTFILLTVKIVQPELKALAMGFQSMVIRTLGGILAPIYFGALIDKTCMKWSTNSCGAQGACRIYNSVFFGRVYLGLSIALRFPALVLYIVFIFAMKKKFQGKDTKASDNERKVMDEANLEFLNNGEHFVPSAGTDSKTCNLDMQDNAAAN
Outline: (§1)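 Confluent cells were washed in PBS, then given 1 µM [3H]-E2 17G (OATP1B1, OATP1B3 HEK293) or 1 µM [3H]-E1S (OATP2B1 MDCKII) with 10 µM compound in HBSS pH 7.4 for 3 min at 37°C. Uptake into mock or parental cells was subtracted after protein normalization. Results are % vehicle, mean ± SD of at least three experiments in triplicate.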

[2] = biological target: T2, Solute carrier organic anion transporter family member 2B1 (Homo sapiens, UniProt O94956); experiment: Inhibition of OATP2B1 (unknown origin) expressed in MDCK2 cells assessed as reduction of [3H]estrone-3-sulfate uptake at 10 uM after 3 mins by beta-counting; format: ADME, cell-based; details: mdck-ii, 0.05 h; outline: as §1
T2 sequence (O94956 whole entry): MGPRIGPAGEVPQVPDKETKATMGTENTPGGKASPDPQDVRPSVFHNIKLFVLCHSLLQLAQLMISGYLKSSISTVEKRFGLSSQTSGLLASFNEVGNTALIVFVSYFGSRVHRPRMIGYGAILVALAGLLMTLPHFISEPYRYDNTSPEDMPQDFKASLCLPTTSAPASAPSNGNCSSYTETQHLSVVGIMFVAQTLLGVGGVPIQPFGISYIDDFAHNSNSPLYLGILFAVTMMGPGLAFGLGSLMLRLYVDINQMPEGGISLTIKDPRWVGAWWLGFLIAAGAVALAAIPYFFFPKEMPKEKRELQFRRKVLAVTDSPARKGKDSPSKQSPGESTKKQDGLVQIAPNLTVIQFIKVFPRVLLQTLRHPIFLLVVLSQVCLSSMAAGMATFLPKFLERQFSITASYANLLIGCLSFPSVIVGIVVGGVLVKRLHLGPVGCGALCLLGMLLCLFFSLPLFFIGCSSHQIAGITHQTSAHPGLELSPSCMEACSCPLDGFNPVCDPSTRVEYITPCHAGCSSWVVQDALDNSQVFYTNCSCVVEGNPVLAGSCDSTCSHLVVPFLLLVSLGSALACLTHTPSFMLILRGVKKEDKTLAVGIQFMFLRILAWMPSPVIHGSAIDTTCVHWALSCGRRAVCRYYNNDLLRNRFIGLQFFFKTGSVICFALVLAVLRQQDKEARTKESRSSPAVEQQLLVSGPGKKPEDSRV

[3] = biological target: T3, Solute carrier organic anion transporter family member 1B1 (Homo sapiens, UniProt Q9Y6L6); experiment: Inhibition of OATP1B1 (unknown origin) expressed in HEK293 cells assessed as reduction of [3H]estradiol-17beta-glucuronide uptake at 10 uM after 3 mins by beta-counting; format: ADME, cell-based; details: hek293, 0.05 h; outline: as §1
T3 sequence (Q9Y6L6 whole entry): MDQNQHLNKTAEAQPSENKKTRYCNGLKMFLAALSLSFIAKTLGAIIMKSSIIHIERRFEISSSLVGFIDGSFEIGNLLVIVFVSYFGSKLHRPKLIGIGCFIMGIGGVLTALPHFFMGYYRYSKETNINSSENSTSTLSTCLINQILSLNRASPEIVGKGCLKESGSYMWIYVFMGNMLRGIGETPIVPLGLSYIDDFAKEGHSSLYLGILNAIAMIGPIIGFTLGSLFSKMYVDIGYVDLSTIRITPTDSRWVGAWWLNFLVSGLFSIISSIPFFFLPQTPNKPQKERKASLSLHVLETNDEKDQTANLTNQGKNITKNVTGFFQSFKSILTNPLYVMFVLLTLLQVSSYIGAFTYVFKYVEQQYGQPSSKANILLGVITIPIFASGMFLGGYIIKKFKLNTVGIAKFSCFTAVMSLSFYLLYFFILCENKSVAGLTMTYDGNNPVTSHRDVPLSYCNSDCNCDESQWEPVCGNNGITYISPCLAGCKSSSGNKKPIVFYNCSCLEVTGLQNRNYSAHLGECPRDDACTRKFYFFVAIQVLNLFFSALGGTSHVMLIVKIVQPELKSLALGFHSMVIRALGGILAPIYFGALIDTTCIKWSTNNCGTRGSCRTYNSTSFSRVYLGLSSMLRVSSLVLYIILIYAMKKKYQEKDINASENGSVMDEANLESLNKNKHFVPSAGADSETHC

[4] = biological target: T3, Solute carrier organic anion transporter family member 1B1; experiment: Inhibition of OATP1B1 (unknown origin) expressed in HEK293 cells assessed as reduction of [3H]estradiol-17beta-glucuronide uptake after 3 mins by beta-counting; format: ADME, cell-based
Outline: (§2)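 Transfected HEK293 (G418) or MDCKII (hygromycin B) cells were co-incubated with 0-100 µM compound and [3H]-E2 17G (1 µM, 0.25 µCi/ml; OATP1B1, OATP1B3) or [3H]-E1S (1 µM; OATP2B1) in HBSS pH 7.4, 3 min at 37°C. OATP-negative uptake was subtracted, and results expressed as % vehicle. Two experiments were run in duplicate. IC50 came from non-linear dose-response fits.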

[5] = biological target: T1, Solute carrier organic anion transporter family member 1B3; experiment: Inhibition of OATP1B3 (unknown origin) expressed in HEK293 cells assessed as reduction of [3H]estradiol-17beta-glucuronide uptake after 3 mins by beta-counting; format: ADME, cell-based; outline: as §2
[6] = biological target: T2, Solute carrier organic anion transporter family member 2B1; experiment: Inhibition of OATP2B1 (unknown origin) expressed in MDCK2 cells assessed as reduction of [3H]estrone-3-sulfate uptake after 3 mins by beta-counting; format: ADME, cell-based, MDCK-II; outline: as §2
[7] = biological target: T3, Solute carrier organic anion transporter family member 1B1; experiment: Inhibition of OATP1B1 (unknown origin) expressed in HEK293 cells assessed as reduction of [3H]estradiol-17beta-glucuronide uptake after 3 mins by beta-counting in presence of OATP inhibitor BSP; format: ADME, cell-based; details: hek293, 0.05 h
[8] = biological target: T1, Solute carrier organic anion transporter family member 1B3; experiment: Inhibition of OATP1B3 (unknown origin) expressed in HEK293 cells assessed as reduction of [3H]estradiol-17beta-glucuronide uptake after 3 mins by beta-counting in presence of OATP inhibitor BSP; format: ADME, cell-based; details: hek293, 0.05 h
[9] = biological target: T2, Solute carrier organic anion transporter family member 2B1; experiment: Inhibition of OATP2B1 (unknown origin) expressed in MDCK2 cells assessed as reduction of [3H]estrone-3-sulfate uptake after 3 mins by beta-counting in presence of OATP inhibitor BSP; format: ADME, cell-based; details: mdck-ii, 0.05 h
[10] = Inhibition of OATP-mediated [3H]estradiol-17beta-glucuronide uptake in sandwich-cultured human hepatocytes at 100 uM after 1 day by beta-counting; format: ADME, cell-based, Hepatocyte
Outline: (§3)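 Day-1 human hepatocytes (seeded 350,000 cells/well, medium changed after 1 h) rinsed in HBSS at 37°C. Co-incubated with [3H]-E2 17G (1 µM, 1 min) or [3H]-rosuvastatin (0.5 µM, 1.5 min) plus compound or vehicle. Cells were washed in ice-cold HBSS, lysed in 0.5% Triton X-100, and counted by scintillation. Non-OATP accumulation (100 µM BSP) was subtracted. Results are % vehicle, protein-normalized, as mean ± SEM of three experiments in triplicate.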

[11] = Inhibition of OATP-mediated [3H]rosuvastatin uptake in sandwich-cultured human hepatocytes at 100 uM after 1 day by beta-counting; format: ADME, cell-based, Hepatocyte; outline: as §3
[12] = Inhibition of OATP-mediated [3H]rosuvastatin uptake in sandwich-cultured human hepatocytes at 100 uM after 8 days by beta-counting; format: ADME, cell-based, Hepatocyte
Outline: (§4)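 Hepatocytes were overlaid with Matrigel (0.25 mg/ml) on day 1 and cultured to day 8 in ITS/0.1 µM dexamethasone medium, changed daily. Uptake of [3H]-E2 17G (1 µM, 1 min) or [3H]-rosuvastatin (0.5 µM, 1.5 min) was run at 37°C in HBSS with compound or vehicle. The BSP (100 µM) accumulation was subtracted, and the OATP-mediated uptake was expressed as % vehicle, normalized to BCA protein and corrected with cell-free wells.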

Plasma = experiment: Plasma concentration in patient with chronic noncirrhotic HCV at 420 to 700 mg administered 3 times per day; format: ADME, cell-free; details: human
[13] = Protein binding in rat; format: ADME, organism-based; details: in vivo, read-out: PB (converted)
[14] = Unbound fraction in human plasma; format: ADME, cell-free
[15] = Cmax at steady state in patient with chronic HCV infection at 140 mg administered 3 times per day; format: ADME, organism-based; design: dose 140 mg; details: human, in vivo
[16] = fCmax in portal vein of patient with chronic noncirrhotic HCV infection at 140 mg; format: ADME; details: human
[17] = fCmax in portal vein of patient with chronic noncirrhotic HCV infection at 700 mg; format: ADME; details: human
[18] = Ratio of fCmax in portal vein of patient with chronic noncirrhotic HCV infection at 700 mg to IC50 for OATP1B1 (unknown origin) expressed in HEK293 cells; design: species or system Homo sapiens
[19] = Ratio of fCmax in portal vein of patient with chronic noncirrhotic HCV infection at 140 mg to IC50 for OATP1B1 (unknown origin) expressed in HEK293 cells; design: species or system Homo sapiens
[20] = Ratio of fCmax in portal vein of patient with chronic noncirrhotic HCV infection at 700 mg to IC50 for OATP1B3 (unknown origin) expressed in HEK293 cells; design: species or system Homo sapiens
[21] = Ratio of fCmax in portal vein of patient with chronic noncirrhotic HCV infection at 140 mg to IC50 for OATP1B3 (unknown origin) expressed in HEK293 cells; design: species or system Homo sapiens
[22] = Ratio of fCmax in portal vein of patient with chronic noncirrhotic HCV infection at 700 mg to IC50 for OATP2B1 (unknown origin) expressed in HEK293 cells; design: species or system Homo sapiens
[23] = Ratio of fCmax in portal vein of patient with chronic noncirrhotic HCV infection at 140 mg to IC50 for OATP2B1 (unknown origin) expressed in HEK293 cells; design: species or system Homo sapiens
[24] = Cmax in patient with chronic noncirrhotic HCV infection at 700 mg; format: ADME, organism-based; design: dose 700 mg; details: human, in vivo
[25] = Cmax in patient with chronic noncirrhotic HCV infection at 140 mg; format: ADME, organism-based; design: dose 140 mg; details: human, in vivo
[26] = Residual OATP-mediated [3H]estradiol-17beta-glucuronide uptake in sandwich-cultured human hepatocytes at 100 uM after 8 days by beta-counting
[27] = Inhibition of OATP-mediated [3H]estradiol-17beta-glucuronide uptake in sandwich-cultured human hepatocytes at 100 uM after 8 days by beta-counting; format: ADME, cell-based, Hepatocyte; outline: as §4

Structure (SMILES) | inhibition (INH) [1] | inhibition (INH) [2] | inhibition (INH) [3] | IC50 [4] | IC50 [5] | IC50 [6] | inhibition (INH) [7] | inhibition (INH) [8] | inhibition (INH) [9] | inhibition (INH) [10] | inhibition (INH) [11] | inhibition (INH) [12] | fraction unbound [13] | fraction unbound [14] | Cmax [15] | fCmax [16] | fCmax [17] | Ratio [18] | Ratio [19] | Ratio [20] | also measured
COc1cc([C@@H]2[C@H]3CO[C@@]4(O)C(=O)[C@@H]2C=C([C@H]2Oc5cc(O)cc(O)c5C(=O)[C@@H]2O)[C@@H]34)ccc1O [SILIDIANIN] | Active | Active | Active |  |  |  |  |  |  |  |  |  |  |  |  |  |  |  |  |  | 
COc1cc([C@H]2Oc3cc([C@H]4Oc5cc(O)cc(O)c5C(=O)[C@@H]4O)ccc3O[C@@H]2CO)ccc1O [SILYBIN A] | Active | Active | Active | 9.7 µM | 2.7 µM | 4.5 µM | Not Active | Not Active | Not Active | Active | Active | Active | 0.3 | 0.05 | 80 nM | 0.04 µM | 0.22 µM | 0.02 | 0.004 | 0.08 | concentration (Plasma): 4200 nM; Ratio [21]: 0.01; Ratio [22]: 0.05; Ratio [23]: 0.01; Cmax [24]: 580 ng/mL; Cmax [25]: 40 ng/mL; residual activity [26]: 58%
COc1cc([C@@H]2Oc3cc([C@H]4Oc5cc(O)cc(O)c5C(=O)[C@@H]4O)ccc3O[C@H]2CO)ccc1O [SILYBIN B] |  | Active | Active | 8.5 µM | 5 µM | 0.8 µM | Not Active | Not Active | Not Active | Active | Active | Active | 0.3 | 0.05 | 16 nM | 0.13 µM | 0.7 µM | 0.08 | 0.02 | 0.14 | inhibition (INH) [27]: Active; Ratio [21]: 0.03; Ratio [22]: 0.88; Ratio [23]: 0.16; Cmax [24]: 220 ng/mL; Cmax [25]: 8 ng/mL
